Converted amounts (≈) assume the structure as drawn.
Legend:
[1] = Antiferroptotic activity in human IMR32 neuroblastoma cells assessed as inhibition of erastin-induced cell death preincubated for 1 hr before erastin stimulation and measured after 13 hrs by fluorescence plate reader method; assay type: functional; settings: IMR-32
Method in brief: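 Human IMR-32 neuroblastoma cells seeded at 25,000/well, next day pretreated 1 h in triplicate with a 1/3 dilution series (5 μM to 0.68 nM) plus Sytox Green (1.6 μM), then stimulated with erastin (10 μM). Sytox Green fluorescence (ex 485/em 520 nm) read after 13 h; Triton-X100 (0.05%) lysis as 100% death reference; % death background-corrected; IC50 determined.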

[2] = Kinetic solubility of the compound in PBS buffer at pH 7.4 after 2 hrs at 37 deg C by turbidimetric analysis; assay type: physicochemical; settings: read-out: Kinetic_solubility
Method in brief: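 Turbidimetric kinetic solubility by UV-vis reading; final test concentrations 3.125–200 μM, from DMSO solution diluted into 10 mM PBS pH 7.4.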

[3] = Half life in human liver microsomes by LC/MS/MS analysis; assay type: ADME
Method in brief: (§1)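 Compound incubated with liver microsomes (CYP450 and other NADP-dependent enzymes); parent loss monitored and expressed as half-life in min.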

[4] = Half life in mouse liver microsomes by LC/MS/MS analysis; assay type: ADME; method in brief: as §1
[5] = Stability in human plasma assessed as percentage recovery after 6 hrs by LC/MS/MS analysis; assay type: ADME, cell-free; settings: read-out: Drug recovery
Method in brief: (§2)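 Compound incubated in plasma up to 6 h; result given as percentage of parent compound remaining.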

[6] = Stability in mouse plasma assessed as percentage recovery after 6 hrs by LC/MS/MS analysis; assay type: ADME, cell-free; settings: read-out: Drug recovery; method in brief: as §2
[7] = Antiferroptotic activity in human HT1080 cells assessed as inhibition of erastin-induced cell death by Alamar blue assay; assay type: functional, cell-based; settings: HT-1080
[8] = Antiferroptotic activity in human HT1080 cells assessed as inhibition of erastin-induced cell death; assay type: functional, cell-based; settings: HT-1080
[9] = Antiferroptotic activity in human HT1080 cells assessed as inhibition of erastin-induced cell death by cell based assay; assay type: functional; settings: HT-1080
[10] = Half life in C57BL/6 mouse plasma; assay type: ADME, cell-free
[11] = Intrinsic clearance in C57BL/6 mouse liver microsomes; assay type: ADME

| SMILES | IC50 [1] [nM] | further results |
| --- | --- | --- |
| CCOC(=O)c1ccc(NC2CCCCC2)c(N)c1 | 18 | solubility kinetic at 2 h [2]: > 200 µM; half-life [3]: 6.9 min; half-life [4]: 1.9 min; remaining at 6 h [5]: 100%; remaining at 6 h [6]: 0%; IC50 [7]: 95 nM |
| CCOC(=O)c1ccc(NC2CCCCC2)c(NCc2ccccc2)c1 |  | IC50 [8]: 6 nM |
| CNS(=O)(=O)c1ccc(NC2C3CC4CC(C3)CC2C4)c(NCc2ccccc2)c1 (centres undefined) | 4.9 |  |
| CCNS(=O)(=O)c1ccc(NC2CC3CCC2C3)c(NCc2ccccc2)c1 (centres undefined) | 3 |  |
| CCNS(=O)(=O)c1ccc(NC2CCCCCCC2)c(NCc2ccccc2)c1 | 2.4 |  |
| CCNS(=O)(=O)c1ccc(NC2CCCC2)c(NCc2ccncc2)c1 | 36 |  |
| CCNS(=O)(=O)c1ccc(NC2CCCCC2)c(N)c1 | 67 | solubility kinetic at 2 h [2]: 12.5 µM (≈ 3.72 µg/mL); half-life [3]: 37 min; half-life [4]: 31 min; remaining at 6 h [5]: 81.9%; remaining at 6 h [6]: 86.2% |
| CC(C)(C)NS(=O)(=O)c1ccc(NC2CCCCC2)c(NCc2ccncc2)c1 | 11 |  |
| CNS(=O)(=O)c1ccc(NC2CCCCC2)c(N)c1 | 76 |  |
| CCNC(=O)c1ccc(NC2C3CC4CC(C3)CC2C4)c(NCc2ccncc2)c1 (centres undefined) | 3.4 | solubility kinetic at 2 h [2]: 25 µM (≈ 10.1 µg/mL); half-life [3]: 16 min; half-life [4]: 30 min; remaining at 6 h [5]: 100%; remaining at 6 h [6]: 100% |
| CCNS(=O)(=O)c1ccc(NC2CC3CCC2C3)c(NCc2ccncc2)c1 (centres undefined) | 9.4 |  |
| CNS(=O)(=O)c1ccc(NC2C3CC4CC(C3)CC2C4)c(NCc2ccncc2)c1 (centres undefined) | 6.4 |  |
| CCNC(=O)c1ccc(NC2CCCCC2)c(NCc2ccccc2)c1 | 21 |  |
| COC(=O)c1ccc(NC2CCCCC2)c(N)c1 | 34 |  |
| CCNS(=O)(=O)c1ccc(NC2C3CC4CC(C3)CC2C4)c(N)c1 (centres undefined) | 17 |  |
| CCNS(=O)(=O)c1ccc(NC2CCCCCCC2)c(N)c1 | 9.3 |  |
| CC(C)(C)NS(=O)(=O)c1ccc(NC2CCCCC2)c(NCc2ccccc2)c1 | 6.2 |  |
| CCNC(=O)c1ccc(NC2CCCCC2)c(NCc2ccncc2)c1 | 26 |  |
| CCNS(=O)(=O)c1ccc(NC2CCCCC2)c(NCc2ccccc2)c1 | 4 | solubility kinetic at 2 h [2]: 12.5 µM (≈ 4.84 µg/mL); half-life [3]: 88 min; half-life [4]: 187 min; remaining at 6 h [5]: 100%; remaining at 6 h [6]: 98.6% |
| CCNC(=O)c1ccc(NC2C3CC4CC(C3)CC2C4)c(NCc2ccccc2)c1 (centres undefined) | 6.5 |  |
| CCNC(=O)c1ccc(NC2C3CC4CC(C3)CC2C4)c(N)c1 (centres undefined) | 14 |  |

| SMILES | IC50 [1] [nM] | further results |
| --- | --- | --- |
| CC(C)(C)NS(=O)(=O)c1ccc(NC2C3CC4CC(C3)CC2C4)c(N)c1 (centres undefined) | 6 |  |
| CCNS(=O)(=O)c1ccc(NC2CC2)c(NCc2ccncc2)c1 | 128 |  |
| CC(C)(C)NS(=O)(=O)c1ccc(NC2C3CC4CC(C3)CC2C4)c(NCc2ccncc2)c1 (centres undefined) | 5.2 |  |
| CCNS(=O)(=O)c1ccc(NC2CCCC2)c(NCc2ccccc2)c1 | 8.2 |  |
| CCNS(=O)(=O)c1ccc(NC2C3CC4CC(C3)CC2C4)c(NCc2ccccc2)c1 (centres undefined) | 3.5 | solubility kinetic at 2 h [2]: 12.5 µM (≈ 5.5 µg/mL); half-life [3]: 36 min; half-life [4]: 31 min; remaining at 6 h [5]: 100%; remaining at 6 h [6]: 99.4% |
| CCNS(=O)(=O)c1ccc(NC2CC2)c(N)c1 | 76 |  |
| CCNS(=O)(=O)c1ccc(NC2CC2)c(NCc2ccccc2)c1 | 61 |  |
| CCNS(=O)(=O)c1ccc(NC2CCCCC2)c(NCc2ccncc2)c1 | 23 |  |
| Nc1cc(C(=O)O)ccc1NC1CCCCC1 | 210 |  |
| CC(C)(C)OC(=O)c1ccc(NC23CC4CC(CC(C4)C2)C3)c(/N=C\c2cncnc2)c1 |  | IC50 [9]: 350 nM; half-life [10]: ≥ 120 min; CLH [11]: < 0.5 mL/min/g |
| CNS(=O)(=O)c1ccc(NC2CCCCC2)c(NCc2ccncc2)c1 | 15 |  |
| CCNS(=O)(=O)c1ccc(NC2CCCCCCC2)c(NCc2ccncc2)c1 | 22 |  |
| CCNS(=O)(=O)c1ccc(NC2CC3CCC2C3)c(N)c1 (centres undefined) | 28 |  |
| CCNS(=O)(=O)c1ccc(NC2C3CC4CC(C3)CC2C4)c(NCc2ccncc2)c1 (centres undefined) | 3.9 | solubility kinetic at 2 h [2]: 12.5 µM (≈ 5.51 µg/mL); half-life [3]: 64 min; half-life [4]: 26 min; remaining at 6 h [5]: 100%; remaining at 6 h [6]: 100% |
| CNS(=O)(=O)c1ccc(NC2C3CC4CC(C3)CC2C4)c(N)c1 (centres undefined) | 11 |  |
| CC(C)(C)NS(=O)(=O)c1ccc(NC2C3CC4CC(C3)CC2C4)c(NCc2ccccc2)c1 (centres undefined) | 3.4 |  |
| CC(C)(C)NS(=O)(=O)c1ccc(NC2CCCCC2)c(N)c1 | 27 |  |
| CNS(=O)(=O)c1ccc(NC2CCCCC2)c(NCc2ccccc2)c1 | 3.7 |  |
| CCNS(=O)(=O)c1ccc(NC2CCCC2)c(N)c1 | 82 |  |
| CCNC(=O)c1ccc(NC2CCCCC2)c(N)c1 | 88 |  |
